According to ChEMBL document CHEMBL4038327, “Inhibitory Kappa B Kinase α (IKKα) Inhibitors That Recapitulate Their Selectivity in Cells against Isoform-Related Biomarkers” (J Med Chem, 2017):

Assays:
[1] = target: T1, Inhibitor of nuclear factor kappa-B kinase subunit alpha (Homo sapiens, UniProt O15111); assay: Inhibition of recombinant human N-terminal GST-tagged IKKalpha (1 to 745 residues) expressed in baculovirus expression system using biotinylated IkBalpha as substrate after 60 mins by DELFIA
T1 sequence (O15111 whole entry): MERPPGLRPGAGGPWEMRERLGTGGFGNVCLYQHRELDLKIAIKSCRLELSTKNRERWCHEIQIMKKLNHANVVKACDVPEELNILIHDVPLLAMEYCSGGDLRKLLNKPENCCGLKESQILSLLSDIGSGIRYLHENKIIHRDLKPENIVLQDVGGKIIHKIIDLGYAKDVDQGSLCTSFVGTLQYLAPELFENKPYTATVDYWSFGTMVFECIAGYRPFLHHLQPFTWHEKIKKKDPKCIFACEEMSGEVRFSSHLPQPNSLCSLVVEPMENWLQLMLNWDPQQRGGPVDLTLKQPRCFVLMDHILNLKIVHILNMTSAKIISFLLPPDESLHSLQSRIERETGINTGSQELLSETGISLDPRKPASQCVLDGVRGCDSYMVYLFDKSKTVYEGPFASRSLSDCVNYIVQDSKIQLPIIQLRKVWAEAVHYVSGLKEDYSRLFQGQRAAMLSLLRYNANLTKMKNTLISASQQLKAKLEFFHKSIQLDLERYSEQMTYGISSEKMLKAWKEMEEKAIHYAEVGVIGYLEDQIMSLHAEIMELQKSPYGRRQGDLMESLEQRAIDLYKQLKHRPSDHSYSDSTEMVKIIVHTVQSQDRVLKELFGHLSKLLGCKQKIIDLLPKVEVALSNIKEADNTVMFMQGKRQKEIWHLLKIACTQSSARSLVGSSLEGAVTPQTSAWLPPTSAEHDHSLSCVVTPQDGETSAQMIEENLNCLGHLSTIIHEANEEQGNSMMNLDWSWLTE

[2] = target: T2, Inhibitor of nuclear factor kappa-B kinase subunit beta (Homo sapiens, UniProt O14920); assay: Inhibition of recombinant full length human IKKbeta expressed in baculovirus infected sf9 insect cells using biotinylated IkBalpha as substrate after 60 mins by DELFIA
T2 sequence (O14920 whole entry): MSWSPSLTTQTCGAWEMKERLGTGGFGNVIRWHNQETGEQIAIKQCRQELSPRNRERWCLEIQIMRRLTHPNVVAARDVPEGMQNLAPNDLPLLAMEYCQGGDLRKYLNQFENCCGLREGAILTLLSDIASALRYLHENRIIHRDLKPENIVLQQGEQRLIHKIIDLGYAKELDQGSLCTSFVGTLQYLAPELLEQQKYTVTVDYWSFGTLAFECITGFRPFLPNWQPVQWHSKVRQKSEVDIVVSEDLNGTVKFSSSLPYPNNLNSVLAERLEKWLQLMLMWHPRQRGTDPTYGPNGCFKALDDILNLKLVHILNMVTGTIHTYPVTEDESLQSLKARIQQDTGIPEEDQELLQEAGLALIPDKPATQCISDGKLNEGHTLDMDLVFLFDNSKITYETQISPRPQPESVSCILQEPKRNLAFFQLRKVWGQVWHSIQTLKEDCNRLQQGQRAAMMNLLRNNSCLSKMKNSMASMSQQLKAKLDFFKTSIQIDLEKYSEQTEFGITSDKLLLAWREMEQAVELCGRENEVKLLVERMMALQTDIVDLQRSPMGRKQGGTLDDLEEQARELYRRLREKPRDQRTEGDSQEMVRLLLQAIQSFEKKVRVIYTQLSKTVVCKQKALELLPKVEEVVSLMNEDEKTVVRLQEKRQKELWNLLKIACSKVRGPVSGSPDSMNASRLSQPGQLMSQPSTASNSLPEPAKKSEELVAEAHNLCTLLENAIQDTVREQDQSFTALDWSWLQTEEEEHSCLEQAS
In short: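 Recombinant IKKβ (37 nM) was incubated with biotinylated IκB-α (Ser32) peptide (0.375 μM) and 40 μM ATP in Tris-HCl pH 7.5 with MgCl2, EDTA, DTT and BSA for 60 min at 30 °C. The reaction was quenched with EDTA and captured on streptavidin. Detection used anti-phospho-IκBα (Ser32/36) mAb plus Eu-anti-mouse IgG, read by time-resolved fluorescence (340/615 nm). Apparent Ki was obtained via Cheng–Prusoff, n=3.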

SMILES	Ki [1] [µM]	Ki [2] [µM]
N#Cc1c[nH]c2nc(N)nc(-c3ccc(F)cc3)c12	10	> 30
N#Cc1c[nH]c2nc(N)nc(N3CCC[C@H]3CO)c12	3.1	> 30
Nc1nc(NC2CCCCC2)c2cc[nH]c2n1	> 30	> 30
CNc1nc(N)nc2[nH]cc(C#N)c12	13	> 30
N#Cc1c[nH]c2nc(N)nc(NC3CCCCC3)c12	1.8	> 30
Nc1nc(N[C@H]2CC[C@H](O)CC2)c2cc[nH]c2n1	> 30	> 30
N#Cc1c[nH]c2nc(N)nc(N)c12	> 30	> 30
N#Cc1c[nH]c2nc(N)nc(NCCN3CCOCC3)c12	> 30	> 30
Cc1ccc(NS(=O)(=O)c2ccc(-c3nc(N)nc4[nH]cc(C#N)c34)cc2)cc1	16	1.4
N#Cc1c[nH]c2nc(N)nc(N3CCN(CCCO)CC3)c12	12.1	> 30
N#Cc1c[nH]c2nc(N)nc(N3CCN(c4ccccc4)CC3)c12	> 30	> 30
N#Cc1c[nH]c2nc(N)nc(Nc3ccccc3)c12	13	> 30
CN(c1nc(N)nc2[nH]cc(C#N)c12)C1CCCCC1	> 30	> 30
N#Cc1c[nH]c2nc(N)nc(N[C@H]3CC[C@H](O)CC3)c12	2	> 30
N#Cc1c[nH]c2nc(N)nc(N3CCOCC3)c12	> 30	20
N#Cc1c[nH]c2nc(N)nc(N[C@@H]3C[C@H](O)[C@@H](O)[C@H]3O)c12	0.8	3.6
CS(=O)(=O)c1ccc(-c2nc(N)nc3[nH]cc(C#N)c23)cc1	2.4	0.3
N#Cc1c[nH]c2nc(N)nc(-c3ccccc3S(N)(=O)=O)c12	> 30	> 30
Nc1nc(Cl)c2cc[nH]c2n1	> 30	> 30
N#Cc1c[nH]c2nc(N)nc(-c3ccccc3F)c12	2	> 30
N#Cc1c[nH]c2nc(N)nc(-c3ccc(O)cc3)c12	1.6	20
N#Cc1c[nH]c2ncnc(-c3ccc(S(N)(=O)=O)cc3)c12	2.1	> 30
N#Cc1c[nH]c2nc(N)nc(-c3ccccc3O)c12	15	> 30
N#Cc1c[nH]c2nc(N)nc(N3CC[C@H](O)C3)c12	6	> 30
N#Cc1c[nH]c2nc(N)nc(N(CCO)C3CCCCC3)c12	> 30	> 30
N#Cc1c[nH]c2nc(N)nc(-c3cccc(CO)c3)c12	9.8	4
N#Cc1c[nH]c2nc(N)nc(-c3cccc(S(N)(=O)=O)c3)c12	5.3	5.9

SMILES	Ki [1] [µM]	Ki [2] [µM]
NC(=O)c1c[nH]c2nc(N)nc(N[C@H]3CC[C@H](O)CC3)c12	> 30	> 30
N#Cc1c[nH]c2nc(N)nc(-c3ccccc3)c12	1.7	> 30
N#Cc1c[nH]c2nc(N)nc(N3CC[C@@H](O)C3)c12	> 30	> 30
N#Cc1c[nH]c2nc(N)nc(-c3ccccc3C(N)=O)c12	> 30	> 30
CS(=O)(=O)Nc1ccc(-c2nc(N)nc3[nH]cc(C#N)c23)cc1	1.4	0.1
N#Cc1c[nH]c2nc(N)nc(NCC3CC3)c12	16	> 30
N#Cc1c[nH]c2nc(N)nc(N3CCC(S(N)(=O)=O)CC3)c12	5.3	5.9
N#Cc1c[nH]c2nc(N)nc(N3CCC[C@@H]3CO)c12	2.5	> 30
N#Cc1c[nH]c2nc(N)nc(NCCO)c12	1.6	> 30
N#Cc1c[nH]c2nc(N)nc(NCc3ccccc3)c12	5.3	> 30
CNS(=O)(=O)c1ccc(-c2nc(N)nc3[nH]cc(C#N)c23)cc1	1.7	0.4
Nc1nc(N2CCCCC2)c2cc[nH]c2n1	> 30	> 30
N#Cc1c[nH]c2nc(N)nc(Cl)c12	4	> 30
NS(=O)(=O)c1ccc(-c2ncnc3[nH]ccc23)cc1	1.5	2.5
Nc1nc(-c2ccc(S(N)(=O)=O)cc2)c2cc[nH]c2n1	2.9	0.61
N#Cc1c[nH]c2nc(N)nc(-c3cccc(O)c3)c12	2.4	3.8
N#Cc1c[nH]c2nc(N)nc(-c3cccc(F)c3)c12	7.7	> 30
N#Cc1c[nH]c2nc(N)nc(-c3ccc(C(N)=O)cc3)c12	16	> 30
N#Cc1c[nH]c2nc(N)nc(Nc3ccc(S(N)(=O)=O)cc3)c12	10	> 30
N#Cc1c[nH]c2nc(N)nc(N3CCCCC3)c12	5.3	> 30
CN1CCN(c2nc(N)nc3[nH]cc(C#N)c23)CC1	> 30	> 30
N#Cc1c[nH]c2nc(N)nc(-c3cccc(C(N)=O)c3)c12	> 30	> 30
N#Cc1c[nH]c2nc(N)nc(-c3ccccc3CO)c12	> 30	> 30
N#Cc1c[nH]c2nc(N)nc(N3CCN(CCO)CC3)c12	> 30	> 30
Nc1nc(NC2CCCCC2)c2c(C(F)(F)F)c[nH]c2n1	> 30	> 30
N#Cc1c[nH]c2nc(N)nc(Nc3ccc(C(=O)O)cc3)c12	> 30	> 30
